Measurements taken from ChEMBL document CHEMBL4602706, “Natural Product Evodiamine with Borate Trigger Unit: Discovery of Potent Antitumor Agents against Colon Cancer” (ACS Med Chem Lett, 2020).
Values belong to the molecule of their own block, whether it stands above or below them. Calls of active or inactive are those of the source. No cut-off for these calls is given here.

Columns and labels:
[1] = test system: MCF7; assay: Antiproliferative activity against human MCF7 cells incubated for 72 hrs by CCK8 assay; type: functional, cell-based; settings: Homo sapiens, MCF7, 72 h; read-out: IC50
Procedure, shortened: (§1)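 HCT116, MCF-7 and A549 human cancer cell lines; antiproliferative activity read out by CCK8 assay. Evodiamine derivatives and camptothecin served as positive controls.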

[2] = Toxicity in nude mouse xenografted with human HCT116 cells assessed as change in body weight at 10 mg/kg, ip bid measured every two days for 21 days; type: organism-based, HCT-116; settings: in vivo, 504 h
Procedure, shortened: (§2)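 HCT116 xenograft in mice. Dosing 10 mg/kg intraperitoneally over 21 consecutive days; tumour growth inhibition and body weight followed. Mean ± SEM, Student's t test versus vehicle group.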

[3] = molecular target: T1, DNA topoisomerase 1 (Homo sapiens) (UniProt P11387); assay: Inhibition of Top1 (unknown origin) at 125 uM using supercoiled pBR322 plasmid DNA as substrate incubated for 15 mins by PI staining based agarose gel electrophoresis analysis
T1 sequence (whole entry): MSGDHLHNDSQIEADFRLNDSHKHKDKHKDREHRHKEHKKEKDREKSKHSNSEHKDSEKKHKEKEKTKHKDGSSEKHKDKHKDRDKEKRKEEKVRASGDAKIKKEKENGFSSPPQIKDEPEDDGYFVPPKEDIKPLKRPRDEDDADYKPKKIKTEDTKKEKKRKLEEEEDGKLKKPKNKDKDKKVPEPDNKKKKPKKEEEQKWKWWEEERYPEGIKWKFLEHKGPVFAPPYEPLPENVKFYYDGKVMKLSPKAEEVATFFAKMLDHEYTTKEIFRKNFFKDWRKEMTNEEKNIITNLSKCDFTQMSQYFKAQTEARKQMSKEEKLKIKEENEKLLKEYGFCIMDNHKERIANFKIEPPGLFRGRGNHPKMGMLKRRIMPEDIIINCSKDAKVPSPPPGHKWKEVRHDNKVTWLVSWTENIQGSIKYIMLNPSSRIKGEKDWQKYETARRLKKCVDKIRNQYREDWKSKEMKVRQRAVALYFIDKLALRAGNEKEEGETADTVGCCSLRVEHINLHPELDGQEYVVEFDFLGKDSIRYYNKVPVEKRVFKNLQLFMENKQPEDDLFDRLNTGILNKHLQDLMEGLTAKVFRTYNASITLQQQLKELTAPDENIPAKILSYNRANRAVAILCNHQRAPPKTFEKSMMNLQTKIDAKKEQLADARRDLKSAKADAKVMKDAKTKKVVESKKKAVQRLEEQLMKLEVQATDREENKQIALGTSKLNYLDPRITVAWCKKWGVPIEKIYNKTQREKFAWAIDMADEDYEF
Procedure, shortened: (§3)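 Top1 inhibition tested at 500, 250 and 125 μM, and over 27.9 to 250 μM for selected compounds.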

[4] = Drug metabolism in PBS buffer assessed as H2O2-mediated 3-Fluoro-10-hydroxy-14-methyl-8,13,13b,14-tetrahydro-7H-indolo[2',3':3,4]pyrido[2,1-b]quinazolin-5-one release rate at pH 7.4 incubated for 8 hrs in presence of 0.05 mM H2O2 by HPLC analysis; type: physicochemical; settings: pH 7.4, 8 h
Procedure, shortened: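 Release of the parent compound after treatment with H2O2 at varied concentrations, including 0.05 mM, in PBS pH 7.4. Analysed by HPLC.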

[5] = Drug metabolism in human HCT116 cells assessed as 3-Fluoro-10-hydroxy-14-methyl-8,13,13b,14-tetrahydro-7H-indolo[2',3':3,4]pyrido[2,1-b]quinazolin-5-one release by measuring parent compound retention time incubated for 8 hrs by UPLC-QTOF/MS analysis; type: ADME, cell-based; settings: hct-116, 8 h
Procedure, shortened: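 Compounds incubated with HCT116 cells; culture media analysed by HPLC after 8, 48 and 72 h. Relative release rate taken from relative peak areas; parent and product identified by retention time.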

[6] = test system: HCT-116; assay: Induction of cell cycle arrest in human HCT116 cells assessed as accumulation at G2 phase at 0.05 uM incubated for 24 hrs by propidium iodide staining based flow cytometry (reference value: 18.51 to 20.82%); type: functional
[7] = molecular target: T1, DNA topoisomerase 1 (Homo sapiens); assay: Inhibition of Top1 (unknown origin) at 83.3 uM using supercoiled pBR322 plasmid DNA as substrate incubated for 15 mins by PI staining based agarose gel electrophoresis analysis
[8] = test system: HCT-116; assay: Induction of apoptosis in human HCT116 cells assessed as apoptotic cells at 0.4 uM incubated for 48 hrs by AnnexinV-FITC/PI staining based flow cytometric analysis (reference value: 6.25 to 8.23%); type: functional
Procedure, shortened: (§4)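 HCT116 cells exposed to 0.05, 0.2 or 0.4 μM for 48 h. Apoptotic cells quantified by flow cytometry, n = 3.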

[9] = test system: HCT-116; assay: Induction of cell cycle arrest in human HCT116 cells assessed as accumulation at G2 phase at 0.2 uM incubated for 24 hrs by propidium iodide staining based flow cytometry (reference value: 18.51 to 20.82%); type: functional
[10] = test system: HCT-116; assay: Induction of cell cycle arrest in human HCT116 cells assessed as accumulation at S phase at 0.2 uM incubated for 24 hrs by propidium iodide staining based flow cytometry (reference value: 30.31 to 40.69%); type: functional
[11] = test system: HCT-116; assay: Induction of cell cycle arrest in human HCT116 cells assessed as accumulation at S phase at 0.05 uM incubated for 24 hrs by propidium iodide staining based flow cytometry (reference value: 30.31 to 40.69%); type: functional
[12] = test system: HCT-116; assay: Induction of cell cycle arrest in human HCT116 cells assessed as accumulation at G1 phase at 0.2 uM incubated for 24 hrs by propidium iodide staining based flow cytometry (reference value: 38.49 to 51.18%); type: functional
[13] = test system: HCT-116; assay: Induction of apoptosis in human HCT116 cells assessed as apoptotic cells at 0.05 uM incubated for 48 hrs by AnnexinV-FITC/PI staining based flow cytometric analysis (reference value: 6.25 to 8.23%); type: functional; procedure, shortened: as §4
[14] = test system: A549; assay: Antiproliferative activity against human A549 cells incubated for 72 hrs by CCK8 assay; type: functional, cell-based; settings: Homo sapiens, A549, 72 h; read-out: IC50; procedure, shortened: as §1
[15] = test system: HCT-116; assay: Induction of apoptosis in human HCT116 cells assessed as apoptotic cells at 0.2 uM incubated for 48 hrs by AnnexinV-FITC/PI staining based flow cytometric analysis (reference value: 6.25 to 8.23%); type: functional; procedure, shortened: as §4
[16] = test system: HCT-116; assay: Induction of cell cycle arrest in human HCT116 cells assessed as accumulation at G1 phase at 0.4 uM incubated for 24 hrs by propidium iodide staining based flow cytometry (reference value: 38.49 to 51.18%); type: functional
[17] = test system: HCT-116; assay: Induction of cell cycle arrest in human HCT116 cells assessed as accumulation at G1 phase at 0.05 uM incubated for 24 hrs by propidium iodide staining based flow cytometry (reference value: 38.49 to 51.18%); type: functional
[18] = Drug metabolism in human HCT116 cells assessed as 3-Fluoro-10-hydroxy-14-methyl-8,13,13b,14-tetrahydro-7H-indolo[2',3':3,4]pyrido[2,1-b]quinazolin-5-one release at 0.2 mM by UPLC-QTOF/MS analysis relative to control; type: ADME, cell-based; settings: hct-116, 200 µM, TDE = time-dependent effect
[19] = molecular target: T2, DNA topoisomerase II (Homo sapiens) (UniProt P11388+Q02880); assay: Inhibition of Top2 (unknown origin) at 50 uM using supercoiled pBR322 plasmid DNA as substrate incubated for 30 mins by PI staining based agarose gel electrophoresis analysis; type: protein assay
[20] = test system: HCT-116; assay: Antitumour activity against human HCT116 cells xenografted in nude mouse assessed as tumour growth inhibition at 10 mg/kg, ip bid measured every two days for 21 days by caliper method relative to control; type: functional; settings: HCT-116, ip, read-out: TGI; procedure, shortened: as §2
[21] = Metabolic stability in mouse liver microsomes assessed as half life at 1 uM preincubated with compound followed by NADPH addition measured upto 45 mins by LC-MS/MS analysis; type: ADME, Microsome
Procedure, shortened: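 In vitro stability in liver microsomes; terminal half-life determined.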

[22] = molecular target: T1, DNA topoisomerase 1 (Homo sapiens); assay: Inhibition of Top1 (unknown origin) at 500 uM using supercoiled pBR322 plasmid DNA as substrate incubated for 15 mins by PI staining based agarose gel electrophoresis analysis; procedure, shortened: as §3
[23] = test system: HCT-116; assay: Induction of apoptosis in human HCT116 cells incubated for 48 hrs by AnnexinV-FITC/PI staining based flow cytometric analysis; type: functional, cell-based
[24] = molecular target: T2, DNA topoisomerase II (Homo sapiens); assay: Inhibition of Top2 (unknown origin) using supercoiled pBR322 plasmid as substrate incubated for 30 mins by PI staining based agarose gel electrophoresis analysis; type: protein assay
[25] = test system: HCT-116; assay: Induction of cell cycle arrest in human HCT116 cells assessed as accumulation at S phase at 0.4 uM incubated for 24 hrs by propidium iodide staining based flow cytometry (reference value: 30.31 to 40.69%); type: functional
[26] = test system: HCT-116; assay: Antiproliferative activity against human HCT116 cells incubated for 72 hrs by CCK8 assay; type: functional, cell-based; settings: Homo sapiens, HCT-116, 72 h; read-out: IC50; procedure, shortened: as §1
[27] = test system: HCT-116; assay: Induction of cell cycle arrest in human HCT116 cells assessed as accumulation at G2 phase at 0.4 uM incubated for 24 hrs by propidium iodide staining based flow cytometry (reference value: 18.51 to 20.82%); type: functional
[28] = test system: HCT-116; assay: Antitumour activity against human HCT116 cells xenografted in nude mouse assessed as tumour growth inhibition at 0.5 mg/kg, ip qd measured every two days for 21 days by caliper method relative to control; type: functional; settings: HCT-116, ip, read-out: TGI
[29] = Toxicity in nude mouse xenografted with human HCT116 cells assessed as change in body weight at 0.5 mg/kg, ip qd measured every two days for 21 days; type: organism-based, HCT-116; settings: in vivo, 504 h

IC50 [1]: 33 nM | inhibition [3]: Active | Drug metabolism [4]: Dose-dependent effect | inhibition [7]: Active | IC50 [14]: 37 nM | inhibition [19]: Active | half-life at 1 µM [21]: 8.36 min | inhibition [22]: Active | inhibition [24]: Active | IC50 [26]: 16 nM
Compound: CN1c2ccc(F)cc2C(=O)N2CCc3c([nH]c4ccc(OC(=O)OCc5ccc(B6OC(C)(C)C(C)(C)O6)cc5)cc34)C21 (centres undefined)
Activity [2]: Non-Toxic | Retention_time [5]: 11.4 min | Activity [6]: 26.88% | Activity [8]: 61.73% | Activity [9]: 45.49% | Activity [10]: 45.69% | Activity [11]: 38.8% | Activity [12]: 8.82% | Activity [13]: 41.28 - 42.28% | Activity [15]: 55.64% | Activity [16]: 4.95% | Activity [17]: 34.32% | Drug metabolism [18]: Tde | inhibition in vivo at 10 mg/kg [20]: 64.4% | Activity [23]: Dose-dependent effect | Activity [25]: 38.8% | Activity [27]: 56.25%

Compound: CC[C@@]1(O)C(=O)OCc2c1cc1n(c2=O)Cc2cc3c(CN(C)C)c(O)ccc3nc2-1 [TOPOTECAN]
inhibition in vivo at 0.5 mg/kg [28]: 68.8% | Activity [29]: Toxic
